# CXCR6 inh: CXCR6 receptor inhibitors, primary screen, cell-based, beta-arrestin, luminescence, CHO-K1 PathHunter, 1536-well. C-X-C chemokine receptor type 6 (Homo sapiens), O00574. AID 602244, 2012. inhibition, % at 20 µM. 360,000 tested, 0.36% active; in the data active = inhibition above about 34%, passing the limit was not always enough;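 also: antagonist mode with CXCL16 agonist at 10 nM final; 0% = 10 nM CXCL16 with DMSO and 100% = unstimulated wells without agonist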
# APJ ag: agonists of human apelin receptor APJ, primary screen, CHO-K1 cells, PathHunter beta-arrestin, luminescence; P35414; 0% DMSO wells, 100% apelin; activation, % at 20 µM; 330,000 tested, 0.11% active; AID 2520, 2010;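 active = activation more than six SD over the plate average, tested at 20 µM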;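 also: 0% = DMSO alone and 100% = apelin-13 at 10 nM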
#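 Incubation: overnight seeding, 90 min compound at 25 °C, 1 h detection; test system: PathHunter CHO-K1 APJ (AGTRL-1) beta-arrestin reporter cells; amount: 1000 cells/well; doses: one dose, 20 µM compound, 1% DMSO; measured by: beta-gal luminescence; measure: agonist-driven arrestin binding to APJ; benchmarks: negative DMSO alone, positive Apelin-13 at 10 nM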
# CCR6 antag: CCR6 receptor antagonists, primary screen, cell-based, CHO-K1, luminescence, beta-arrestin, uHTS; CHO-K1 CCR6 PathHunter beta-arrestin, CCL20-stimulated; C-C chemokine receptor type 6 (Homo sapiens), P51684; 340,000 tested, 0.49% active; inhibition, % at 20 µM;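 active = compounds whose inhibition of the agonist-driven luminescence signal at 20 µM reaches about 50%, limit read from the data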;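 also: cells stimulated with CCL20 at 14 nM final; plate controls were DMSO with CCL20 for no effect and DMSO without agonist for full effect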
# APJ antagonist: antagonists of human apelin receptor APJ, primary screen, CHO-K1 cells, beta-arrestin complementation, luminescence; inhibition, % at 20 µM; 330,000 tested, 0.32% active;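 active = inhibition above about 40% at 20 µM, limit read from the data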;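 also: cells challenged with 10 nM apelin-13 agonist together with compound; plate controls were apelin-13 plus DMSO wells for no effect and DMSO wells lacking apelin-13 for full effect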
# EBI2 antag: EBI2 receptor antagonists, beta-arrestin recruitment, primary screen, cell-based, luminescence, 7a,25-OHC stimulation, uHTS; G-protein coupled receptor 183 (Homo sapiens), P32249; 7a,25-OHC stimulated; inhibition, % at 5 µM; 360,000 tested, 0.81% active; AID 651636, 2012; in the data active = inhibition above about 38%;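 also: enzyme fragment complementation signal reports receptor beta-arrestin coupling in cells; 0% = agonist plus DMSO wells and 100% = wells without agonist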
# Target sequence (P32249 whole entry, looked up, the tested form may be a part): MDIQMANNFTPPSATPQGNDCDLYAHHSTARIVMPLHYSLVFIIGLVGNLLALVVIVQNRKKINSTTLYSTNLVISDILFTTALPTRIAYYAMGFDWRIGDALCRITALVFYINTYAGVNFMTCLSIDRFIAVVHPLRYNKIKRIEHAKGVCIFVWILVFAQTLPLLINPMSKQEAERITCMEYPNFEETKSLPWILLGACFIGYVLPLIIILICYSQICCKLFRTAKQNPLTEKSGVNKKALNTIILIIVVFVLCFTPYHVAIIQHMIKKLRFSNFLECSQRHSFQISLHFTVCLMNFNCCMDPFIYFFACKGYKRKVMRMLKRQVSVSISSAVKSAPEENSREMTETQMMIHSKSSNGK
# EBI2 conf: EBI2 antagonist hit retest, beta-arrestin, confirmation, cell-based, single concentration, luminescence, 7a,25-OHC stimulation | shares compounds with EBI2 antag | 7a,25-OHC antagonism | inhibition, % at 5 µM | 2,400 tested, 29% active | AID 651997, 2013;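 active = inhibition of at least 50%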
# EBI2 agonist: EBI2 agonist activity of antagonist hits, confirmation, counter-screen for EBI2 antagonist project, cell-based, single concentration, agonist mode, luminescence. shares compounds with EBI2 antag. EBI2-expressing cells, 60 min; 0% vehicle, 100% 7α,25-dihydroxycholesterol control. activation, % at 5 µM. 2,400 tested, under 10 active;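 active = activation of at least 50%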
# bGal counter: E. coli beta-galactosidase enzyme inhibition, confirmation, counter-screen for EBI2 antagonist project, biochemical, luminescence, single concentration | shares compounds with EBI2 antag | purified beta-galactosidase, luminescent Galacton Star, 15 min | inhibition, % at 5 µM | 2,400 tested, 1% active | AID 652176, 2013;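 active = replicate-average signal at least 3 plate SD below neutral wells, shown as high inhibition, flagging enzyme-inhibiting false positives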;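 also: 0% = DMSO wells with enzyme and 100% = wells lacking enzyme; higher means stronger loss of beta-gal luminescence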
# Numbers without * were called inactive; nt = not tested or not shown. Most compounds without a hit are left out; they make up all but 1.5% or so of the library.
SMILES,CXCR6 inh,APJ ag,CCR6 antag,APJ antagonist,EBI2 antag,EBI2 conf,EBI2 agonist,bGal counter
Cc1ccc(C)c(N2CCN(C(=O)c3ccc(N4CCCC4=O)cc3)CC2)c1,1,-2,7,-5,48*,21,-1,-11
CC(=O)c1ccc(N2CCN(C(=O)COc3ccc4ccccc4c3)CC2)cc1,5,nt,nt,nt,8,nt,nt,nt
O=C(c1ccc(Br)cc1)N1CCC2(CC1)NCCc1[nH]cnc12,-6,-2,-5,1,11,nt,nt,nt
CCOC(=O)C1CCCN(C2=NC(=O)/C(=C/c3ccc(O)c(OCC)c3)S2)C1 (stereo unspecified),12,-2,13,16,2,nt,nt,nt
CCCCCCCCCCCCCCCC(O)C[N+](C)(C)CCO (stereo unspecified),21,nt,34,nt,1,nt,nt,nt
O=C(/C=C/c1ccccc1F)N1CCN(c2ccccn2)CC1,-10,-3,9,8,45*,32,0,5
CCOc1ccc(-c2cn(-c3ccc(OC)cc3)c(SC)n2)cc1,-1,1,11,-2,65*,26,-1,-12
Cc1cc2c(c(CO)c1CCO)C(=O)[C@@H](C)[C@@H]2O,-8,-3,-9,8,-7,nt,nt,nt
Cn1ncc(Br)c1NC(=O)Nc1ccc(Cl)cc1,-2,-3,-2,0,-4,nt,nt,nt
O=C(CSc1ccc(Cl)cc1)Nc1ccccc1N1CCN(C(=O)c2ccccc2)CC1,4,-3,10,-19,76*,67*,-1,9
CCc1ccc(OCC(=O)NNC(=O)CSc2nnc(-c3ccc(C)cc3)n2C)cc1,4,-3,12,1,41,nt,nt,nt
CCN(CC(=O)NCc1ccc(F)cc1)C(=O)/C=C/c1ccc(OC)cc1,2,2,1,12,62*,57*,0,8
C[C@@H]1CN([C@@H](C)CO)C(=O)CCCn2nncc2CO[C@@H]1CN(C)C(=O)Nc1ccc(C(C)(C)C)cc1,3,nt,nt,nt,-6,nt,nt,nt
CCN1CCN(C(=O)/C=C/c2ccc(F)cc2)CC1,0,0,4,2,84*,71*,0,5
CCOc1ccc(NC(=S)N(CCc2c(C)[nH]c3ccc(C)cc23)Cc2ccco2)cc1,7,-4,7,8,40*,29,0,3
Nc1c(S(=O)(=O)c2ccccc2)c2nc3ccccc3nc2n1/N=C/c1ccco1,8,12,17,-14,67*,77*,0,-14
COc1ccccc1N1C(=O)CC(Sc2nccc(C)n2)C1=O (stereo unspecified),-4,-3,1,10,-13,nt,nt,nt
COc1ccccc1N1CCN(CC(=O)c2c(C)[nH]c3cc(C)ccc23)CC1,9,-3,-13,6,40*,14,0,-10
COc1ccc(C2=CC(=O)C[C@H](c3ccc4c(c3)OCO4)C2)cc1,5,-5,15,1,41,nt,nt,nt
O=C(CSc1ccc(Br)cc1)Nc1ccccc1Oc1ccccc1,-10,-1,5,0,54*,21,0,-14
Cc1c(C(=O)N2CCN(CCc3ccccn3)CC2)oc2ccc(Cl)cc12,-2,2,-4,10,54*,37,-1,6
CC(NC(=O)COc1ccc(S(=O)(=O)N2CCOCC2)cc1)c1ccccc1 (stereo unspecified),-12,-3,3,-60,-11,nt,nt,nt
O=C(COc1ccc(Cl)cc1)Nc1ccc(N2CCN(C(=O)c3ccco3)CC2)cc1,5,8,-7,3,54*,33,0,4
N=c1c(C(=O)NC2CCCCC2)cc2c(=O)n3ccccc3nc2n1Cc1ccccc1,22,0,8,-18,12,nt,nt,nt
CCc1ccc2oc(C(=O)N3CCN(C)CC3)cc(=O)c2c1,-11,-5,5,15,45*,8,1,6
SMILES,CXCR6 inh,APJ ag,CCR6 antag,APJ antagonist,EBI2 antag,EBI2 conf,EBI2 agonist,bGal counter
CC(=O)c1cccc(NC(=O)C(C)OC(=O)CCN=C2NS(=O)(=O)c3ccccc32)c1 (stereo unspecified),1,-2,9,8,3,nt,nt,nt
CCOC(=O)C1CCCCN1C(=O)c1ccc2nc(Cc3ccc(OC)cc3)oc2c1 (stereo unspecified),2,-5,9,-11,61*,49,0,3
O=C(C[C@@H]1CC[C@H](NC(=O)c2ccc3c(c2)OCO3)[C@@H](CO)O1)NCc1ccc(F)cc1,nt,nt,nt,nt,-16,nt,nt,nt
O=C(CCCc1nc(-c2ccc(Cl)cc2)no1)NC1CCCCC1,-1,0,-10,10,4,nt,nt,nt
CSCCC(NC(=O)c1ccco1)C(=O)NC1CCC(C)CC1 (stereo unspecified),-2,0,5,-1,-9,nt,nt,nt
O=C1NC[C@H](CCCCN2C[C@@H](Cc3ccccc3)N(Cc3ccccc3)C(=O)C2=O)N(CCC2CCCCC2)C1=O,2,nt,nt,nt,-4,nt,nt,nt
COc1ccccc1CNC(=O)c1ccc(CS(=O)(=O)c2ccc(C)cc2)o1,14,-8,11,-10,13,nt,nt,nt
COc1ccc(-c2c(C#N)c(N)nc3sc(C(=O)c4ccccc4)c(N)c23)cc1,5,nt,22,nt,49*,42,-1,-8
Clc1ccc(/C=C\c2nccc3c2[nH]c2ccccc23)cc1,-12,nt,-5,nt,65*,45,1,0
COc1cc(C(=S)N2CCOCC2)cc(OC)c1OC(=O)c1cccc(C)c1,4,2,20,12,-5,nt,nt,nt
CC(C)OC(=O)C(C)Nc1ccc(F)c(Cl)c1 (stereo unspecified),3,-1,2,-4,11,nt,nt,nt
COc1ccc(NC(=O)c2ccc3c(c2)C(=O)N(Cc2cccnc2)C3=O)cc1,4,-4,-12,13,53*,23,2,6
OC(COc1ccc(Br)cc1)CN1CCC(Cc2ccccc2)CC1 (stereo unspecified),-5,-1,3,4,61*,46,2,-1
CCCc1cc(C(=O)N2CCN(c3ccccc3C)CC2)cs1,25,-7,11,-8,63*,44,0,4

# Screening results deposited in PubChem BioAssay by Sanford-Burnham Center for Chemical Genomics.
